# Only some compounds are listed: those with a hit (about 5.5% of all), similar ones and a draw of the others.
# Yeast life ext: extends the lifespan of yeast. inhibition of the nicotinamide effect, % at 10 µM. 130,000 compounds, 0.68% hits. AID 775. S. cerevisiae growth with nicotinamide, OD615; deaD strain in restrictive glucose medium;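 active means inhibition above a set limit, placed 3 SD over the median of all compounds, cut at about 26% in these data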;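 further: 0% = nicotinamide-treated wells and 100% = cells grown without nicotinamide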
#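 Test system – modified budding yeast, DeaD strain · Compound – single dose 10 µM compound, 0.25% DMSO · Times – culture preincubation 4 h, compound exposure 48 h, both 30 °C · Detection – optical density (absorbance) at 615 nm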
# Yeast growth inh: chemicals that inhibit yeast BB579 growth in restrictive medium (lifespan-shortening candidates). S. cerevisiae BB579 growth, OD615, 48 h. inhibition, % at 10 µM. 140,000 compounds, 0.51% hits;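 active means inhibition above a set limit, 3 SD over the mean compound inhibition, cut at about 44% in these data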
#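 test system = yeast BB579 (DeaD) | buffer or medium = restrictive CSMM-D medium | doses = single compound dose of 10 µM, 0.25% DMSO final | times = 4 h preincubation and 48 h exposure at 30 °C | technique = culture absorbance at 615 nm | benchmarks = amphotericin B 10 µg/mL, positive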
# KCC2 mod: modulates chloride dependent transport by human KCC2 | B-score of Tl+ flux slope (higher = more flux/activation; lower = inhibition) at 10 µM | KCC2 cells, thallium flux FluoZin-2 fluorescence | AID 1456 | 190,000 compounds, 2.2% hits | Q9H2X9;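 active means thallium flux slope and its plate-corrected score both differing from the plate sample mean at a set confidence after two filtering rounds, in either direction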;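 further: slope of fluorescence scaled to starting intensity during 10 to 20 s after thallium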
# Target sequence (Q9H2X9 whole entry, looked up): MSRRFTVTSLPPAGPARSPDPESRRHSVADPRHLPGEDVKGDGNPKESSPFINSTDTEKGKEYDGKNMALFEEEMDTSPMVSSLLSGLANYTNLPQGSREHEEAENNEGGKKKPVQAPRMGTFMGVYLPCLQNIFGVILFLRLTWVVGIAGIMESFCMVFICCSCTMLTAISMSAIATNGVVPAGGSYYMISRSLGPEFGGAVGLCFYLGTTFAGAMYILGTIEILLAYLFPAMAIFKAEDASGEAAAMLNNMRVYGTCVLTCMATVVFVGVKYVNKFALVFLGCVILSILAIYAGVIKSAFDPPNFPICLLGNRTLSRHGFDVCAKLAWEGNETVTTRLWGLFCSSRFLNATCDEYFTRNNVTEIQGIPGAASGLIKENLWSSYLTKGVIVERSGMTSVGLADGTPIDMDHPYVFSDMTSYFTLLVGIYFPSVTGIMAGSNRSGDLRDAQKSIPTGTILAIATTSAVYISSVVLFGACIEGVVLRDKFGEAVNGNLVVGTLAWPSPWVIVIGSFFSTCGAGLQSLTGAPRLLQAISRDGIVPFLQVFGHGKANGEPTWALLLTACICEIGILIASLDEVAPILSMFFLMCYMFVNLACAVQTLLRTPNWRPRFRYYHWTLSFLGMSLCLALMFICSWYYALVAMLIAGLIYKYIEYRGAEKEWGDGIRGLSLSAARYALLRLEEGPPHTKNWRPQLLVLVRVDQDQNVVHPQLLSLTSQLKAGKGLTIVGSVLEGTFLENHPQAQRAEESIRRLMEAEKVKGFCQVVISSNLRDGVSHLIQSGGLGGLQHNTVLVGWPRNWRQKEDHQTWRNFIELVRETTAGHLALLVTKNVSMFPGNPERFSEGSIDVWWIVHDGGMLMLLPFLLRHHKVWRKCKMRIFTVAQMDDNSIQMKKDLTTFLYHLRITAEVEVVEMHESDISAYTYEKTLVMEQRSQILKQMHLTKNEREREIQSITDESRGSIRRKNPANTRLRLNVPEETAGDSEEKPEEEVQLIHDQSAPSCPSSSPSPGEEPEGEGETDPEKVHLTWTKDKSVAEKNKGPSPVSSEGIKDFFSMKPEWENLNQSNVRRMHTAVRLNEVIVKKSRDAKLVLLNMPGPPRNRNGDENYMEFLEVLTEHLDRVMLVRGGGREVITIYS
# RAM inhibit: inhibitors of the yeast RAM network | 190,000 compounds, 1.8% hits | S. cerevisiae dse1pr::URA3 reporter, 5-FOA growth OD615, 2 d; analog-sensitive cbk1-as2 kinase mutant strain | inhibition, % at 50 µM;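 active means inhibition above a set limit, 3 SD over mean compound inhibition, cut at about 8.4% in these data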;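 further: 0% = DMSO-only wells with no growth and 100% = 10 µM 1-NA-PP1 full growth; inhibition rescues growth on 5-FOA so higher OD means more RAM inhibition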
# WT yeast gro inh: growth inhibition of WT yeast, mitochondrial fusion screen; 190,000 compounds, 2.1% hits; AID 1362; inhibition, % at 10 µM; mitochondrial fusion phenotypic screen, WT strain; in the data active means inhibition above about 58%; tested in S. cerevisiae
# KCC2 sec1: KCC2 (human) modulation, secondary assay; 3,700 compounds, 15% hits; normalised thallium flux (F/F0 slope) at 10 µM; shares compounds with KCC2 mod; AID 1713; HEK293-KCC2, thallium flux, FluoZin2 fluorescence; active compounds read high;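 active means thallium flux slope above the same plate's solvent-only control mean plus 3 SD; inconclusive means the two replicate wells disagree; inactive means no significant difference from solvent-only control wells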
# KCC2 bumet counter: thallium flux despite bumetanide block in KCC2 cells, secondary assay 3 | shares compounds with KCC2 mod | HEK293-KCC2 + bumetanide/ouabain, thallium flux FluoZin2; active compounds read high | normalized thallium flux at 10 µM | 3,700 compounds, 49% hits;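 active means thallium entry rate above the same plate's blocked-transporter control wells by more than 3 SD; inconclusive means the two repeat wells disagree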;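 further: raw slope of fluorescence over initial fluorescence between 10 and 20 s after thallium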
# KCC2 secondary2: confirmation of human KCC2 transport modulators; shares compounds with KCC2 mod; HEK293-KCC2, thallium flux FluoZin2 fluorescence; actives lie on both sides; F/F0 rise rate, 10–20 s post-thallium; normalized thallium flux at 10 µM; 3,700 compounds, 23% hits;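 active means thallium flux slope more than 3 SD above or below the plate's solvent-only control mean, mostly below; inconclusive means the two repeat wells disagreed; inactive means no significant shift from solvent-only controls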;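 further: raw slope with 0.1% DMSO as baseline and bumetanide as block control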
# HEK293 Tl flux: counter-screen for KCC2 modulators: effect in parental HEK293 cells; shares compounds with KCC2 mod; thallium flux FluoZin2, ouabain; baseline-ratio fluorescence slope, 10–20 s after thallium; thallium flux rate (normalised fluorescence) at 10 µM; 3,700 compounds, 46% hits; AID 1716;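 active means thallium flux rate significantly above the same plate's solvent-only control wells, beyond their mean plus 3 SD; inconclusive means the two replicate wells gave conflicting results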
# KCC2 retest ouab: confirmation of human KCC2 modulators with ouabain; shares compounds with KCC2 mod; 3,700 compounds, 48% hits; HEK293-KCC2, thallium flux FluoZin2 fluorescence; bidirectional: low = inhibitor, high = activator; raw Tl+ flux slope (below DMSO = inhibition, above = activation) at 10 µM;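 active means thallium flux slope beyond 3 SD from same-plate DMSO control mean in most replicates, usually higher, sometimes lower; inconclusive means repeat tests gave conflicting results; inactive means no significant difference from controls in most replicates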;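 further: slope of initial-normalized fluorescence between seconds 10 and 20 after thallium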
# HEK293 Tl flux2: counter-screen for KCC2 modulators: effect in parental HEK293 cells; AID 1718; shares compounds with KCC2 mod; thallium flux slope at 10 µM; 3,700 compounds, 33% hits; thallium flux FluoZin-2 fluorescence slope;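 active means thallium flux slope above the same plate's solvent-control mean plus 3 SD in both duplicate wells; inconclusive means duplicate wells that disagreed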;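 further: run without ouabain in cells lacking the KCC2 cotransporter; slope of fluorescence scaled to its starting value between 10 and 20 s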
# The depositor's hits bear a star; ? = inconclusive; · = no result given.
SMILES,Yeast life ext,Yeast growth inh,KCC2 mod,RAM inhibit,WT yeast gro inh,KCC2 sec1,KCC2 bumet counter,KCC2 secondary2,HEK293 Tl flux,KCC2 retest ouab,HEK293 Tl flux2
O=C(NCCN1CCOCC1)c1ccc(F)cc1,-5,-15,·,0,·,·,·,·,·,·,·
CCOc1ncccc1C(=O)OCC(=O)c1ccccc1,·,·,0.92,1,-11,·,·,·,·,·,·
COc1ccc(CN(C(=O)c2cc3ccccc3oc2=O)C2CCS(=O)(=O)C2)cc1 (stereo not drawn),·,·,0.35,·,·,·,·,·,·,·,·
N#C/C(=C\c1ccc2c(c1)OCCO2)C(=O)NC1CCCCC1,2,-17,-0.77,4,6,·,·,·,·,·,·
COCCCNC(=O)C(C#N)c1nc2ccccc2nc1N1CCCC1 (stereo not drawn),-6,-43,-1.1,2,·,?,-0.00027*,0.019*,0.0053*,0.013*,?
O=C(C1=C[C@H](c2ccc(C(F)(F)F)cc2)C[C@H](OCc2ccc(CO)cc2)O1)N1CCCCCCC1,·,·,-1.1,8,54,·,·,·,·,·,·
Cc1ccc(Sc2nnc(-c3ccccc3)cc2C#N)cc1,-8,-42,-0.0094,6,13,·,·,·,·,·,·
Cc1ccc(C(=O)NNC(=O)CSc2nnc3c(n2)[nH]c2ccc(C)cc23)cc1,-9,-39,5.4*,2,-23,0.0065,0.0043,0.032,0.0073,0.018,0.011
S=c1[nH]nc(Cc2sc(-c3ccccc3)nc2-c2ccccc2)o1,-4,-3,-0.41,2,4,·,·,·,·,·,·
COC(=O)c1ccc(NC(=S)NC(=O)c2c(-c3ccccc3)noc2C)cc1,·,·,17*,·,·,0.012,0.023*,0.036,?,0.049*,0.012
CC12CCC(C(=O)Nc3ccc(Br)cn3)(OC1=O)C2(C)C (stereo not drawn),·,·,0.44,·,·,·,·,·,·,·,·
COCCN(C(=S)Nc1ccccc1OC)C(C)c1cccs1 (stereo not drawn),3,-12,-1.9,0,9,·,·,·,·,·,·
FC(F)(F)c1ccc2c(c1)[nH]c(=S)n2C1CC1,·,·,62*,0,18,0.03*,0.17*,0.045*,0.069*,0.11*,0.027*
Cc1cccc(NC(=O)Nc2ccc(C)c(C)c2)n1,-14,-31,5.7*,4,-9,0.0092,0.0054,0.038,0.0074,0.021,0.011
COC(=O)C1=C(C)N(C2CCCCC2)C(=O)C1,-22,-20,6.2*,-1,-6,0.007,0.0068,0.029,0.007,0.019,0.009
Cc1cccc(Cc2cnc(N3C(=N)SC(C)C3=O)s2)c1 (stereo not drawn),·,·,6*,2,69,0.017*,0.068*,0.035,0.029*,0.04*,0.014*
O=S(=O)(/N=C(/c1ccc(F)cc1)N1CCCCC1)c1ccc(Cl)cc1,-1,7,0.99,0,-3,·,·,·,·,·,·
CCCn1c(=S)[nH]c2cc(Cl)ccc21,·,·,55*,·,·,0.042*,0.088*,0.049*,0.047*,0.051*,0.045*
O=C(NCc1nc(-c2ccc(C(F)(F)F)cc2)no1)Nc1ccc(OC(F)(F)F)cc1,·,·,1.4,·,·,·,·,·,·,·,·
CC(CCc1ccccc1)NC(=S)NC(=O)c1ccco1 (stereo not drawn),·,·,103*,1,5,0.035*,0.09*,0.07*,0.07*,0.076*,0.068*
CCCNc1nc(OCC(F)(F)F)nc(OCC(F)(F)F)n1,11,-56,-1.7,1,-4,·,·,·,·,·,·

# Compound activity deposited in PubChem BioAssay by several laboratories.
